Only some compounds are listed: those with a hit (about 1.9% of all), similar ones and a draw of the others.
IDE cell inh: cellular human IDE inhibition | P14735 | HEK cells, FAbetaB cleavage, fluorescence polarization | inhibition, % at 5.59 µM | actives 0.41% (n = 320,000);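 active means percent inhibition above the average of all tested compounds plus 3 SD, set per screening campaign, cut at about 16% in these data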;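 further: IDE supplied by intact live HEK cells; FP after avidin binding of uncleaved biotin substrate so inhibition keeps polarization high; 0% = DMSO wells and 100% = 60 µM reference IDE inhibitor Ii1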
proCasp3 act: procaspase-3 (human) activation; P42574; recombinant procaspase-3 D3A, Ac-DEVD-pNA absorbance 405 nm; activation, % at 8.5 µM; actives 0.11% (n = 330,000);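 active means activation above the mean of all tested compounds plus 3 SD, cut at about 21% in these data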;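 further: 0% = DMSO alone and 100% = DMSO wells spiked with extra 5 µM PC-3 D3A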
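Test system: Procaspase-3 D3A mutant, all three cleavage aspartates alanine | Dosing: Single dose, 8.5 µM nominal compound, 0.8% DMSO | Schedule: 1 h preincubation, 2 h reaction | Technique: 405 nm absorbance of p-nitroaniline, reads at 0 and 120 min | Repeats: One well per compound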
IDE cell activ: IDE (human) activation, cell-based | HEK cells, FAbeta-B cleavage, fluorescence polarization; 0% vehicle, 100% cell-free pure enzyme wells | activation, % at 5.96 µM | actives 0.073% (n = 340,000) | AID 493087;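 active means activation above the mean of all tested compounds plus 3 SD, set per screening campaign, cut at about 17% in these data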
PHOSPHO1 inh: PHOSPHO1 (human) inhibition; Q8TCT1; recombinant PHOSPHO1, absorbance phosphatase assay; inhibition, % at 13.3 µM; actives 1.1% (n = 290,000); AID 1565; in the data active means inhibition above about 60%
Target sequence (Q8TCT1 whole entry, looked up): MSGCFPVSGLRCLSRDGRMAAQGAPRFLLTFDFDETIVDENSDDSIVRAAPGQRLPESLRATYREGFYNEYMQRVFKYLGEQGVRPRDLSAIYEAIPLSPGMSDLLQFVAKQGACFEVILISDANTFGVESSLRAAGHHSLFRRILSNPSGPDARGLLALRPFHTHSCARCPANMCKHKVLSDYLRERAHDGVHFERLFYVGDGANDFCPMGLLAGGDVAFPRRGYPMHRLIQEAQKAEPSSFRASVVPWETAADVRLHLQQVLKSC
procasp7 counter: counter-screen for procaspase-3 activators: activators of human procaspase-7. actives 0.093% (n = 330,000). activation, % at 8.5 µM. P55210. recombinant procaspase-7, Ac-DEVD-pNA absorbance 405 nm; D23A/D198A/D206A triple mutant, cannot self-cleave; scale: DMSO 0, 5 µM enzyme 100. AID 463210;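 active means percent activation above the screen-wide mean plus 3 SD, cut at about 25% in these data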
Target sequence (P55210 whole entry D23A/D198A/D206A): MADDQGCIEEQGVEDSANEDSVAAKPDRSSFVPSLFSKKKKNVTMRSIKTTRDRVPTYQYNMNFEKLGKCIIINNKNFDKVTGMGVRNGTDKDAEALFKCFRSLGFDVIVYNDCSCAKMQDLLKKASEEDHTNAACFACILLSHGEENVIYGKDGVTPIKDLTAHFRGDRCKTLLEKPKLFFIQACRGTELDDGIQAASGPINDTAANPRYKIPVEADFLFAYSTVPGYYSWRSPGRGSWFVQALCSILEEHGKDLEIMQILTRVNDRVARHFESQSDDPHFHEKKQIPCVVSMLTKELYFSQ
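signal = Epi-absorbance of released pNA at 405 nm, two timepoints | assay system = Uncleavable procaspase-7 mutant enzyme | reagent = Ac-DEVD-pNA substrate, 400 µM as added | times = 1 h enzyme–compound preincubation and 2 h substrate reaction, both 25 °C | benchmarks = low DMSO alone, high DMSO plus 5 µM PC-7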
UBC13 polyUb: blocks human UBC13 polyubiquitin chain formation; P61088; TR-FRET; AID 485273; inhibition, % at 20 µM; actives 0.47% (n = 330,000); in the data active means inhibition above about 45%, passing the limit was not always enough
The depositor's hits bear a star.

COc1ccc(Cl)cc1-n1c(N)c(C(N)=O)sc1=S was read as IDE cell inh -1, proCasp3 act -1, IDE cell activ 0, PHOSPHO1 inh 100*, procasp7 counter -4 and UBC13 polyUb 15.
`COc1ccc(-c2sc3ccccc3c2-c2ccc(O)cc2)cc1` gave IDE cell inh 6, proCasp3 act 0, IDE cell activ 3, procasp7 counter 4 and UBC13 polyUb 28.
Screening O=C(Nc1ccc(Cl)cc1)N1CCN(C(=O)C2CCCO2)CC1 (stereo unspecified) returned IDE cell inh -1, proCasp3 act 5, IDE cell activ -4, PHOSPHO1 inh 63*, procasp7 counter 12 and UBC13 polyUb 0.
`Cc1nc2nc(C)n(-c3ccccc3)c2s1` gave IDE cell inh 3, proCasp3 act -5, IDE cell activ 1, PHOSPHO1 inh 71*, procasp7 counter -8 and UBC13 polyUb -7.
`COc1cccc(/C=N/NC(=O)c2cc3cc([N+](=O)[O-])ccc3s2)c1O` gave IDE cell inh 0, proCasp3 act 6, IDE cell activ 4, PHOSPHO1 inh 83* and procasp7 counter 12.
`Cc1c(C(=O)Nc2cccc([N+](=O)[O-])c2)cnn1-c1ccccc1` gave IDE cell inh 3, proCasp3 act 5, IDE cell activ -3, PHOSPHO1 inh 8, procasp7 counter 4 and UBC13 polyUb 3.
`CNS(=O)(=O)c1cccc(C(=O)OCc2cc(=O)oc3c(C)c(O)ccc23)c1` gave IDE cell inh 3, proCasp3 act 0, IDE cell activ -3, PHOSPHO1 inh 2, procasp7 counter 3 and UBC13 polyUb 4.
Cc1c(N2C(=O)c3ccc4c5c(ccc(c35)C2=O)CC4)c(=O)n(-c2ccccc2)n1C was read as IDE cell inh 4, proCasp3 act 10, IDE cell activ 7, PHOSPHO1 inh 78*, procasp7 counter 5 and UBC13 polyUb -36.
S=c1[nH]nc(-c2ccccn2)n1/N=C/c1ccc(-c2ccccc2Br)o1 was read as IDE cell activ -5 and PHOSPHO1 inh 62*.
O=C(NNC(=O)c1csc(N2CCOCC2)n1)c1ccc(Cl)nc1 was read as IDE cell inh 0, proCasp3 act 2, IDE cell activ 2, procasp7 counter 1 and UBC13 polyUb 4.
Screening O=C(NCCN1CCOCC1)C(=O)NCC1OCCN1S(=O)(=O)c1ccccc1 (stereo unspecified) returned IDE cell inh -2, proCasp3 act 0, IDE cell activ 5, PHOSPHO1 inh 35, procasp7 counter -8 and UBC13 polyUb -1.
Screening Cc1ccc(N2C(=O)c3cccc4c(C(=O)O)ccc(c34)C2=O)cc1 returned IDE cell inh 3, proCasp3 act 3, PHOSPHO1 inh -166, procasp7 counter -2 and UBC13 polyUb -6.
`CC(=O)Nc1cc2c(cc1C(=O)c1ccccc1)OCCO2` gave IDE cell inh -3, proCasp3 act 5, IDE cell activ 18*, PHOSPHO1 inh 7, procasp7 counter -2 and UBC13 polyUb -6.
Cc1ccc(C)c(N/C=C(\C#N)c2nc3ccccc3o2)c1 was read as IDE cell inh -4, proCasp3 act 7, IDE cell activ 0, procasp7 counter 14 and UBC13 polyUb 0.
Oc1cc(CNC2CCCCC2)c(O)cc1CNC1CCCCC1 was read as IDE cell activ 4.
`S=c1c2c(nc3nc[nH]n13)CCC2` gave IDE cell inh 1, proCasp3 act -11, IDE cell activ 6, PHOSPHO1 inh 93*, procasp7 counter 4 and UBC13 polyUb 5.
For COc1cc2c(cc1OC)CN(C(=O)CN1CCN(S(=O)(=O)c3ccccc3Br)CC1)CC2 the results were IDE cell inh 2, proCasp3 act 1, IDE cell activ -3, PHOSPHO1 inh 44, procasp7 counter 4 and UBC13 polyUb -4.
Screening CCCCn1c(SCC(=O)N2CCC(C)CC2)nc2ccsc2c1=O returned IDE cell inh 2, proCasp3 act 2, IDE cell activ -3, PHOSPHO1 inh 24, procasp7 counter 8 and UBC13 polyUb 9.
`COc1ccc(O)c(C(=O)c2cc(C#N)c(=O)n(CC3CCCO3)c2)c1` (stereo unspecified) gave IDE cell inh 0, proCasp3 act 0, IDE cell activ 1, PHOSPHO1 inh 64*, procasp7 counter -12 and UBC13 polyUb -7.
N#C/C(=C/c1ccccc1)C(=O)NCc1ccccc1 was read as IDE cell inh 2, proCasp3 act 15, IDE cell activ 0, PHOSPHO1 inh 64*, procasp7 counter 12 and UBC13 polyUb 13.
COc1ccc(N2C(=O)C(Cl)=C(Nc3ccccc3O)C2=O)cc1 was read as IDE cell inh 5, proCasp3 act -18, IDE cell activ 5, PHOSPHO1 inh 70*, procasp7 counter -30 and UBC13 polyUb -12.
O=C(O)CCCN1C(=O)/C(=C/c2cn(-c3ccccc3)nc2-c2cccs2)SC1=S was read as IDE cell activ 1 and PHOSPHO1 inh 72*.
`COc1ccc(NC(=O)c2sc3nc(C)cc(C)c3c2N)cc1` gave IDE cell inh 8, proCasp3 act -45, IDE cell activ 1, PHOSPHO1 inh 13, procasp7 counter -24 and UBC13 polyUb 3.
Screening COc1ccc(CCC(=O)NNC(=O)Cn2nc(C)cc2C)cc1 returned IDE cell inh 5, proCasp3 act -1, IDE cell activ 6, PHOSPHO1 inh -12, procasp7 counter -4 and UBC13 polyUb 11.
For N#C/C(=C\c1ccc(N2CCOCC2)c([N+](=O)[O-])c1)c1nc2ccccc2[nH]1 the results were IDE cell inh 0, proCasp3 act -6, IDE cell activ 12, PHOSPHO1 inh 13, procasp7 counter -12 and UBC13 polyUb -62.
